Among the data in ChEMBL document CHEMBL1134345, “Coumarin and chromen-4-one analogues as tautomerase inhibitors of macrophage migration inhibitory factor: discovery and X-ray crystallography” (J Med Chem, 2001) are Ki, Kd and IC50 values, retold here.

Assay [1] addresses T1, Macrophage migration inhibitory factor (Homo sapiens, UniProt P14174).
T1 sequence (P14174 whole entry): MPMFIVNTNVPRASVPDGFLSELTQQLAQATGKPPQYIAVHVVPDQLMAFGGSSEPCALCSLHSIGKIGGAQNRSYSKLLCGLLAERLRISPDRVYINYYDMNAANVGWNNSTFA
Briefly: Inhibitory activity against tautomerase macrophage migration inhibitory factor (MIF). An outline of the steps:
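Recombinant human MIF at 4 ug/mL final, in sodium phosphate buffer pH 6.0. Inhibitors were added in DMSO (1% v/v final). The reaction was started with freshly made D-dopachrome (D-DOPA oxidized with periodate, 1:2) at 0.25–0.5 mM. The A475 decrease was followed for 10 min. Initial rates were corrected for the uncatalyzed rate without MIF. Ki came from three-dimensional nonlinear regression.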

The target in assay [2] is T1, Macrophage migration inhibitory factor. As to the kind of experiment: Binding activity towards the active site of macrophage migration inhibitory factor (MIF).

pIC50, pKd, pKi: −log10 of the molar value.

As to `O=C(O)/C=C/c1ccc(O)cc1F`, the pKi in assay [1] was 5.59.

In the case of `O=C(COC(=O)c1cc2ccccc2oc1=O)c1ccccc1`, the negative-log Ki (pKi) in assay [1] was 5.80.

In turn, `N#Cc1cc2ccc(O)cc2oc1=O` gave a pKi in assay [1] of 5.54.

As to `O=c1oc2cc(O)ccc2cc1-c1nc(-c2ccc3c(c2)OCO3)cs1`, the pKi in assay [1] is 5.82.

As to `CN(C)c1ccc(/C=C2\C(=O)Oc3ccccc3C2=O)cc1`, the negative-log Ki (pKi) in assay [1] was 5.21.

In assay [1], `CC(=O)c1cc2ccc(O)cc2oc1=O` gave a pKi of 5.37.

In the case of `O=c1oc2ccccc2cc1-c1csc(-c2cc3ccc(O)cc3oc2=O)n1`, in assay [1], the pKi is 6.55.

In assay [1], `CCOC(=O)CC(=O)c1cc2ccc(O)cc2oc1=O` had a negative logarithm of the Ki (pKi) of 5.24.

`O=c1oc2cc(O)ccc2cc1-c1ccccc1`: the negative-log Ki (pKi) in assay [1] was 6.33. Against the preceding compound, the pKi is 1.09 log units higher.

Turning to `CCCCCCSC[C@H](NC(=O)CC[C@H](N)C(=O)O)C(=O)NCC(=O)O`, the pKd in assay [2] is 2.60. In assay [1], the negative logarithm of the IC50 (pIC50) was 2.48.

Regarding `Cc1nc(-c2cc3ccc(O)cc3oc2=O)cs1`, the pKi in assay [1] was 5.68.

As for `Cc1csc(-c2cc3ccc(O)cc3oc2=O)n1`, the pKi in assay [1] was 5.51.

With `NC(=S)c1cc2ccc(O)cc2oc1=O`, the pKi in assay [1] was 6.26.

In assay [1], `CCCCCCS` [HEXANETHIOL] showed a negative logarithm of the IC50 (pIC50) of 4.76.
